The nature of data set [1]: Toxicity in human RBC up to 512 ug/ml. It counts as cell-based. Conditions: erythrocyte. In outline:
(§1)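 Fresh human erythrocytes, 4% v/v in 35 mM phosphate buffer with 150 mM NaCl, incubated with test sample 1 h at 37 °C. After centrifugation, supernatant absorbance read at 414 nm. 0.1% Triton X-100 lysis taken as 100% hemolysis. Tested at concentrations up to 512 µg/mL.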

The test system of the next data set is Escherichia coli. The data set can be described thus: Antimicrobial activity against Escherichia coli after 24 hrs by microdilution assay. The class given is functional. Summed up:
(§2)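 NCCLS broth microdilution, final 100 µL. Bacteria grown in standard media to exponential phase. Compounds in 5% DMSO serially diluted; ~2–5 × 10^5 cells per well, 37 °C, 24 h, shaking 200 rpm. Growth read spectrophotometrically; percent survival relative to a drug-free 5% DMSO growth control; medium-only sterility control. MIC derived from survival data.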

The subject of a further data set is Staphylococcus aureus. The data set can be described thus: Antimicrobial activity against Staphylococcus aureus after 24 hrs by microdilution assay. The class given is functional. In outline:
as §2
Background: Broth dilution looks for growth in wells or tubes with falling amounts of substance.

The test system of data set [2] is Staphylococcus epidermidis. The data set can be described thus: Antimicrobial activity against Staphylococcus epidermidis after 24 hrs by microdilution assay. The class given is functional. In outline:
as §2

A further data set deals with Pseudomonas aeruginosa. The experiment in a line: Antimicrobial activity against Pseudomonas aeruginosa after 24 hrs by microdilution assay. The class given is functional. Summed up: as §2
Data set [3] can be described thus: Toxicity in human RBC assessed as hemolytic activity at 512 ug/ml. The class given is cell-based, Erythrocyte. As to conditions: red blood cells (RBC), read-out: Activity. In outline: as §1

This note sets out measurements from ChEMBL document CHEMBL1159100, “Synthesis and antibacterial activity of benzyl-[3-(benzylamino-methyl)-cyclohexylmethyl]-amine derivatives” (Bioorg Med Chem Lett, 2010).

Each structure is given as a SMILES string. Converted amounts (≈) assume the structure as drawn.

The MIC is the least concentration at which growth counts as inhibited. As for `Clc1cccc(CNCC2CCCC(CNCc3cccc(Cl)c3)C2)c1` (configuration not stated), the Activity result in data set [1] is on record as “Non-toxic”. Further, the MIC against Escherichia coli is above 250 µg/mL; against Staphylococcus aureus it was above 250 µg/mL; in data set [2], 0.25 µg/mL (≈ 0.639 µM); in the data set on Pseudomonas aeruginosa it was 0.125 µg/mL (≈ 0.319 µM).
Regarding `Fc1cccc(CNCC2CCCC(CNCc3cccc(F)c3)C2)c1` (configuration not stated), the MIC (with Escherichia coli; with Staphylococcus aureus; in data set [2]; in the data set with Pseudomonas aeruginosa) was above 250 µg/mL each time.
Consider `CCCc1ccc(CNCC2CCCC(CNCc3ccc(CCC)cc3)C2)cc1` (configuration not stated), for which the hemolysis at 512 ug/ml in data set [3] stood at 4%. Moreover, the MIC is 0.016 µg/mL (≈ 0.0393 µM) with Escherichia coli, above 250 µg/mL against Staphylococcus aureus, 0.016 µg/mL (≈ 0.0393 µM) in data set [2] and 0.016 µg/mL (≈ 0.0393 µM) in the data set on Pseudomonas aeruginosa.
Turning to `Brc1cccc(CNCC2CCCC(CNCc3cccc(Br)c3)C2)c1` (configuration not stated), in data set [1], the Activity result was “Non-toxic”. In addition, the MIC against Escherichia coli was above 250 µg/mL; against Staphylococcus aureus it was above 250 µg/mL; in data set [2], 0.125 µg/mL (≈ 0.26 µM); against Pseudomonas aeruginosa, 0.125 µg/mL (≈ 0.26 µM).
As for `CN(C)[C@@H]1C(O)=C(C(N)=O)C(=O)[C@@]2(O)C(O)=C3C(=O)c4c(O)cccc4[C@@](C)(O)[C@H]3C[C@@H]12` [TETRACYCLINE], the figures for the MIC (against Escherichia coli; with Staphylococcus aureus; in data set [2]) were 0.001 µg/mL (≈ 0.00225 µM), 0.01 µg/mL (≈ 0.0225 µM) and 0.02 µg/mL (≈ 0.045 µM), respectively.
With `Cc1cc(C)cc(CNCC2CCCC(CNCc3cc(C)cc(C)c3)C2)c1` (configuration not stated), the Activity result in data set [1] was “Non-toxic”. Moreover, the MIC against Escherichia coli was above 250 µg/mL; in the data set with Staphylococcus aureus, above 250 µg/mL; in data set [2], 0.25 µg/mL (≈ 0.66 µM); in the data set with Pseudomonas aeruginosa, 1 µg/mL (≈ 2.64 µM).
Turning to `Cc1ccc(CNCC2CCCC(CNCc3ccc(C)c(C)c3)C2)cc1C` (configuration not stated), the Activity entry in data set [1] is “Non-toxic”. The MIC against Escherichia coli was above 250 µg/mL; in the data set on Staphylococcus aureus, above 250 µg/mL; in data set [2], above 250 µg/mL; in the data set on Pseudomonas aeruginosa, 0.125 µg/mL (≈ 0.33 µM).
Consider `Clc1ccc(CNCC2CCCC(CNCc3ccc(Cl)cc3)C2)cc1` (configuration not stated), for which the Activity result in data set [1] is on record as “Non-toxic”. For the same compound, the MIC is above 250 µg/mL against Escherichia coli, 0.025 µg/mL (≈ 0.0639 µM) in the data set with Staphylococcus aureus, 0.065 µg/mL (≈ 0.166 µM) in data set [2] and 0.032 µg/mL (≈ 0.0818 µM) in the data set on Pseudomonas aeruginosa.
On to `Cc1ccc(CNCC2CCCC(CNCc3ccc(C)cc3C)C2)c(C)c1` (configuration not stated), for which the MIC (against Escherichia coli; against Staphylococcus aureus; in data set [2]; in the data set with Pseudomonas aeruginosa) was above 250 µg/mL each time.
Consider `Cc1ccccc1CNCC1CCCC(CNCc2ccccc2C)C1` (configuration not stated), for which the Activity entry in data set [1] is recorded as “Non-toxic”. Besides, the MIC (in the data set with Escherichia coli; with Staphylococcus aureus; in data set [2]; in the data set with Pseudomonas aeruginosa) was above 250 µg/mL each time.
For the compound `CC(C)c1ccc(CNCC2CCCC(CNCc3ccc(C(C)C)cc3)C2)cc1` (configuration not stated), the hemolysis at 512 ug/ml in data set [3] was determined as 4%. In addition, the MIC is above 250 µg/mL in the data set with Escherichia coli, above 250 µg/mL with Staphylococcus aureus, 0.125 µg/mL (≈ 0.307 µM) in data set [2] and 0.125 µg/mL (≈ 0.307 µM) with Pseudomonas aeruginosa.
Regarding `Cc1ccc(CNCC2CCCC(CNCc3ccc(C)cc3)C2)cc1` (configuration not stated), the Activity result in data set [1] is listed as “Non-toxic”. Moreover, the MIC was above 250 µg/mL in the data set with Escherichia coli, above 250 µg/mL against Staphylococcus aureus, 1 µg/mL (≈ 2.85 µM) in data set [2] and 0.5 µg/mL (≈ 1.43 µM) in the data set on Pseudomonas aeruginosa.
In the case of `CCCCc1ccc(CNCC2CCCC(CNCc3ccc(CCCC)cc3)C2)cc1` (configuration not stated), the hemolysis at 512 ug/ml in data set [3] turned out to be 4%. Further, the MIC against Escherichia coli turned out to be 0.016 µg/mL (≈ 0.0368 µM); with Staphylococcus aureus it was 0.004 µg/mL (≈ 0.0092 µM); in data set [2], 0.004 µg/mL (≈ 0.0092 µM); in the data set on Pseudomonas aeruginosa, 0.002 µg/mL (≈ 0.0046 µM).
For `Cc1cccc(CNCC2CCCC(CNCc3cccc(C)c3)C2)c1` (configuration not stated), the Activity entry in data set [1] is given as “Non-toxic”. Besides, the minimal inhibitory concentration (MIC) against Escherichia coli is above 250 µg/mL; in the data set on Staphylococcus aureus, above 250 µg/mL; in data set [2] it was 1 µg/mL (≈ 2.85 µM); against Pseudomonas aeruginosa, 1 µg/mL (≈ 2.85 µM).
As to `Clc1cccc(Cl)c1CNCC1CCCC(CNCc2c(Cl)cccc2Cl)C1` (configuration not stated), in data set [1], the Activity entry is on record as “Non-toxic”. In addition, the MIC (with Escherichia coli; against Staphylococcus aureus; in data set [2]; against Pseudomonas aeruginosa) was above 250 µg/mL throughout.
On to `O=[N+]([O-])c1cccc(CNCC2CCCC(CNCc3cccc([N+](=O)[O-])c3)C2)c1` (configuration not stated), for which the MIC in the data set with Escherichia coli was above 250 µg/mL; in the data set with Staphylococcus aureus, 0.02 µg/mL (≈ 0.0485 µM); in data set [2], above 250 µg/mL; in the data set on Pseudomonas aeruginosa, above 250 µg/mL.
On to `CC(C)(C)c1ccc(CNCC2CCCC(CNCc3ccc(C(C)(C)C)cc3)C2)cc1` (configuration not stated), for which, in data set [3], the hemolysis at 512 ug/ml stood at 4%. In addition, the MIC came to 0.002 µg/mL (≈ 0.0046 µM) against Escherichia coli, 0.016 µg/mL (≈ 0.0368 µM) with Staphylococcus aureus, 0.008 µg/mL (≈ 0.0184 µM) in data set [2] and 0.004 µg/mL (≈ 0.0092 µM) against Pseudomonas aeruginosa.
On to `Fc1ccc(CNCC2CCCC(CNCc3ccc(F)cc3)C2)cc1` (configuration not stated), for which the minimal inhibitory concentration (MIC) (in the data set on Escherichia coli; in the data set on Staphylococcus aureus; in data set [2]; in the data set with Pseudomonas aeruginosa) was above 250 µg/mL in each case.
For `c1ccc(CNCC2CCCC(CNCc3ccccc3)C2)cc1` (configuration not stated), the MIC (against Escherichia coli; in the data set with Staphylococcus aureus; in data set [2]; against Pseudomonas aeruginosa) was above 250 µg/mL each time.
As for `CCc1ccc(CNCC2CCCC(CNCc3ccc(CC)cc3)C2)cc1` (configuration not stated), the hemolysis at 512 ug/ml in data set [3] worked out at 0.5%. The MIC in the data set with Escherichia coli is above 250 µg/mL; in the data set on Staphylococcus aureus, above 250 µg/mL; in data set [2] it was 0.25 µg/mL (≈ 0.66 µM); against Pseudomonas aeruginosa it was 0.125 µg/mL (≈ 0.33 µM).
`Cc1ccc(C)c(CNCC2CCCC(CNCc3cc(C)ccc3C)C2)c1` (configuration not stated): the MIC (against Escherichia coli; against Staphylococcus aureus; in data set [2]; in the data set with Pseudomonas aeruginosa) was above 250 µg/mL in each case.
Regarding `Brc1ccc(CNCC2CCCC(CNCc3ccc(Br)cc3)C2)cc1` (configuration not stated), the Activity result in data set [1] is given as “Non-toxic”. Further, the MIC was above 250 µg/mL against Escherichia coli, above 250 µg/mL against Staphylococcus aureus, 0.125 µg/mL (≈ 0.26 µM) in data set [2] and 0.032 µg/mL (≈ 0.0666 µM) in the data set with Pseudomonas aeruginosa.
